Reference: ChEMBL document CHEMBL1255284, “Aspergillus section Fumigati: antifungal susceptibility patterns and sequence-based identification” (2008)
Converted amounts (≈) assume the structure as drawn.

How the values were obtained:
Neosartorya hiratsukae [1] = assay: Antimicrobial activity against Neosartorya hiratsukae isolate CNM-CM-3305 obtained from skin of patient after 48 hrs by broth microdilution method; type: functional; details: Aspergillus hiratsukae, isolate CNM-CM-3305, 48 h
Procedure, shortened: (§1)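 CLSI M38-A broth microdilution with modifications: RPMI 1640 with L-glutamine, 2% glucose, buffered to pH 7 with 0.165 M MOPS. Inoculum of 1 × 10^5 to 5 × 10^5 CFU/ml from 3- to 5-day-old cultures. Incubated 35°C, 48 h, humid. Visual reading with a mirror. MIC is complete growth inhibition; echinocandin MEC is hyphal morphological alteration. Azoles 8 to 0.015 μg/ml; others 16 to 0.03 μg/ml.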

[2] = tested on: Neosartorya pseudofischeri; assay: Antimicrobial activity against Neosartorya pseudofischeri isolate CNM-CM-2270 obtained from sputum of patient after 48 hrs by broth microdilution method; type: functional; details: Aspergillus thermomutatus, isolate CNM-CM-2270, 48 h
Procedure, shortened: (§2)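 CLSI M38-A broth microdilution with modifications: RPMI 1640 with L-glutamine, MOPS-buffered to pH 7, plus 2% glucose. Inoculum 1 × 10^5 to 5 × 10^5 CFU/ml from 3–5-day cultures. Incubated at 35°C for 48 h, humid. Read visually with a mirror. MIC = complete growth inhibition; echinocandin MEC = altered hyphal morphology. QC strain A. fumigatus ATCC 2004305.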

Aspergillus lentulus [3] = assay: Antimicrobial activity against Aspergillus lentulus isolate CNM-CM-3599 obtained from sputum of patient after 48 hrs by broth microdilution method; type: functional; details: isolate CNM-CM-3599, 48 h; procedure, shortened: as §1
Aspergillus lentulus [4] = assay: Antimicrobial activity against Aspergillus lentulus isolate CNM-CM-3134 obtained from sputum of patient after 48 hrs by broth microdilution method; type: functional; details: isolate CNM-CM-3134, 48 h; procedure, shortened: as §1
Aspergillus fumigatus = assay: Antimicrobial activity against Aspergillus fumigatus ATCC 2004305 after 48 hrs by broth microdilution method; type: functional; details: ATCC 2004305, 48 h
Aspergillus viridinutans [5] = assay: Antimicrobial activity against Aspergillus viridinutans isolate CNM-CM-3147 obtained from oropharyngeal exudate of patient after 48 hrs by broth microdilution method; type: functional; details: isolate CNM-CM-3147, 48 h; procedure, shortened: as §1
Aspergillus lentulus [6] = assay: Antimicrobial activity against Aspergillus lentulus isolate CNM-CM-3538 obtained from sputum of patient after 48 hrs by broth microdilution method; type: functional; details: isolate CNM-CM-3538, 48 h; procedure, shortened: as §1
Aspergillus viridinutans [7] = assay: Antimicrobial activity against Aspergillus viridinutans isolate CNM-CM-4518 obtained from nail of patient after 48 hrs by broth microdilution method; type: functional; details: isolate CNM-CM-4518, 48 h; procedure, shortened: as §1
Neosartorya hiratsukae [8] = assay: Antimicrobial activity against Neosartorya hiratsukae isolate CNM-CM-3764 obtained from oropharyngeal exudate of patient after 48 hrs by broth microdilution method; type: functional; details: Aspergillus hiratsukae, isolate CNM-CM-3764, 48 h; procedure, shortened: as §1
[9] = tested on: Neosartorya pseudofischeri; assay: Antimicrobial activity against Neosartorya pseudofischeri isolate CNM-CM-3914 obtained from nail of patient after 48 hrs by broth microdilution method; type: functional; details: Aspergillus thermomutatus, isolate CNM-CM-3914, 48 h; procedure, shortened: as §2
Neosartorya hiratsukae [10] = assay: Antimicrobial activity against Neosartorya hiratsukae isolate CNM-CM-3303 obtained from skin of patient after 48 hrs by broth microdilution method; type: functional; details: Aspergillus hiratsukae, isolate CNM-CM-3303, 48 h; procedure, shortened: as §1
[11] = tested on: Neosartorya pseudofischeri; assay: Antimicrobial activity against Neosartorya pseudofischeri isolate CNM-CM-4060 obtained from sputum of patient after 48 hrs by broth microdilution method; type: functional; details: Aspergillus thermomutatus; procedure, shortened: as §2
Aspergillus lentulus [12] = assay: Antimicrobial activity against Aspergillus lentulus isolate CNM-CM-4420 obtained from nail of patient after 48 hrs by broth microdilution method; type: functional; details: isolate CNM-CM-4420, 48 h; procedure, shortened: as §1
[13] = tested on: Aspergillus fumisynnematus; assay: Antimicrobial activity against Aspergillus fumisynnematus isolate CNM-CM-4063 obtained from bronchoalveolar aspirate of patient after 48 hrs by broth microdilution method; type: functional; details: isolate CNM-CM-4063, Lung; procedure, shortened: as §1
Neosartorya hiratsukae [14] = assay: Antimicrobial activity against Neosartorya hiratsukae isolate CNM-CM-3740 obtained from oropharyngeal exudate of patient after 48 hrs by broth microdilution method; type: functional; details: Aspergillus hiratsukae, isolate CNM-CM-3740, 48 h; procedure, shortened: as §1
Aspergillus lentulus [15] = assay: Antimicrobial activity against Aspergillus lentulus isolate CNM-CM-4415 obtained from sputum of patient after 48 hrs by broth microdilution method; type: functional; details: isolate CNM-CM-4415, 48 h; procedure, shortened: as §1
Neosartorya hiratsukae [16] = assay: Antimicrobial activity against Neosartorya hiratsukae isolate CNM-CM-4328 obtained from cornea of patient after 48 hrs by broth microdilution method; type: functional; details: Aspergillus hiratsukae, isolate CNM-CM-4328, Cornea; procedure, shortened: as §1
Aspergillus lentulus [17] = assay: Antimicrobial activity against Aspergillus lentulus isolate CNM-CM-4426 obtained from sputum of patient after 48 hrs by broth microdilution method; type: functional; details: isolate CNM-CM-4426, 48 h; procedure, shortened: as §1
Aspergillus lentulus [18] = assay: Antimicrobial activity against Aspergillus lentulus isolate CNM-CM-3364 obtained from bronchoalveolar lavage fluid of patient after 48 hrs by broth microdilution method; type: functional; details: isolate CNM-CM-3364, Lung; procedure, shortened: as §1
Aspergillus lentulus [19] = assay: Antimicrobial activity against Aspergillus lentulus isolate CNM-CM-4370 obtained from sputum of patient after 48 hrs by broth microdilution method; type: functional; details: isolate CNM-CM-4370, 48 h; procedure, shortened: as §1
Aspergillus lentulus [20] = assay: Antimicrobial activity against Aspergillus lentulus isolate CNM-CM-3583 obtained from sputum of patient after 48 hrs by broth microdilution method; type: functional; details: isolate CNM-CM-3583, 48 h; procedure, shortened: as §1
Aspergillus lentulus [21] = assay: Antimicrobial activity against Aspergillus lentulus isolate CNM-CM-4428 obtained from skin of patient after 48 hrs by broth microdilution method; type: functional; details: isolate CNM-CM-4428, 48 h; procedure, shortened: as §1
[22] = tested on: Aspergillus fumigatiaffinis; assay: Antimicrobial activity against Aspergillus fumigatiaffinis isolate CNM-CM-3227 obtained from bronchoalveolar lavage fluid of patient after 48 hrs by broth microdilution method; details: isolate CNM-CM-3227, Lung
Aspergillus lentulus [23] = assay: Antimicrobial activity against Aspergillus lentulus isolate CNM-CM-3537 obtained from sputum of patient after 48 hrs by broth microdilution method; type: functional; details: isolate CNM-CM-3537, 48 h; procedure, shortened: as §1
Aspergillus lentulus [24] = assay: Antimicrobial activity against Aspergillus lentulus isolate CNM-CM-1290 obtained from sputum of patient after 48 hrs by broth microdilution method; type: functional; details: isolate CNM-CM-1290, 48 h; procedure, shortened: as §1
Aspergillus lentulus [25] = assay: Antimicrobial activity against Aspergillus lentulus isolate CNM-CM-4330 obtained from sputum of patient after 48 hrs by broth microdilution method; type: functional; details: isolate CNM-CM-4330, 48 h; procedure, shortened: as §1
Aspergillus lentulus [26] = assay: Antimicrobial activity against Aspergillus lentulus isolate CNM-CM-4387 obtained from sputum of patient after 48 hrs by broth microdilution method; type: functional; details: isolate CNM-CM-4387, 48 h; procedure, shortened: as §1
[27] = tested on: Neosartorya pseudofischeri; assay: Antimicrobial activity against Neosartorya pseudofischeri isolate CNM-CM-3769 obtained from sputum of patient after 48 hrs by broth microdilution method; type: functional; details: Aspergillus thermomutatus; procedure, shortened: as §2
[28] = tested on: Aspergillus fumigatiaffinis; assay: Antimicrobial activity against Aspergillus fumigatiaffinis isolate CNM-CM-2280 obtained from sputum of patient after 48 hrs by broth microdilution method; details: isolate CNM-CM-2280, 48 h

Compound | MIC (Neosartorya hiratsukae [1]) | MIC [2] | MIC (Aspergillus lentulus [3]) | MIC (Aspergillus lentulus [4]) | MIC (Aspergillus fumigatus) | MIC (Aspergillus viridinutans [5]) | MIC (Aspergillus lentulus [6]) | MIC (Aspergillus viridinutans [7]) | MIC (Neosartorya hiratsukae [8]) | MIC [9] | MIC (Neosartorya hiratsukae [10]) | MIC [11] | MIC (Aspergillus lentulus [12]) | MIC [13] | MIC (Neosartorya hiratsukae [14]) | MIC (Aspergillus lentulus [15]) | MIC (Neosartorya hiratsukae [16]) | MIC (Aspergillus lentulus [17]) | MIC (Aspergillus lentulus [18]) | MIC (Aspergillus lentulus [19]) | further results
CC[C@@H]([C@H](C)O)n1ncn(-c2ccc(N3CCN(c4ccc(OC[C@@H]5CO[C@@](Cn6cncn6)(c6ccc(F)cc6F)C5)cc4)CC3)cc2)c1=O [POSACONAZOLE] | 0.045 µg/mL (≈ 0.0642 µM) | 0.31 µg/mL (≈ 0.442 µM) | 0.5 µg/mL (≈ 0.713 µM) | 0.56 µg/mL (≈ 0.799 µM) | 0.03 µg/mL (≈ 0.0428 µM) | 0.41 µg/mL (≈ 0.585 µM) | 0.75 µg/mL (≈ 1.07 µM) | 0.25 µg/mL (≈ 0.357 µM) | 0.16 µg/mL (≈ 0.228 µM) | 0.5 µg/mL (≈ 0.713 µM) | 0.06 µg/mL (≈ 0.0856 µM) | 0.29 µg/mL (≈ 0.414 µM) | 0.33 µg/mL (≈ 0.471 µM) | 0.12 µg/mL (≈ 0.171 µM) | 0.1 µg/mL (≈ 0.143 µM) | 0.33 µg/mL (≈ 0.471 µM) | 0.09 µg/mL (≈ 0.128 µM) | 0.2 µg/mL (≈ 0.285 µM) | 2 µg/mL (≈ 2.85 µM) | 0.18 µg/mL (≈ 0.257 µM) | MIC (Aspergillus lentulus [20]): 0.25 µg/mL (≈ 0.357 µM); MIC (Aspergillus lentulus [21]): 0.62 µg/mL (≈ 0.885 µM); MIC [22]: 0.625 µg/mL (≈ 0.892 µM); MIC (Aspergillus lentulus [23]): 0.28 µg/mL (≈ 0.4 µM); MIC (Aspergillus lentulus [24]): 0.4 µg/mL (≈ 0.571 µM); MIC (Aspergillus lentulus [25]): 0.12 µg/mL (≈ 0.171 µM); MIC (Aspergillus lentulus [26]): 0.25 µg/mL (≈ 0.357 µM); MIC [27]: 0.25 µg/mL (≈ 0.357 µM); MIC [28]: 1.16 µg/mL (≈ 1.66 µM)
C[C@@H](c1nc(-c2ccc(C#N)cc2)cs1)[C@](O)(Cn1cncn1)c1ccc(F)cc1F [RAVUCONAZOLE] | 0.25 µg/mL (≈ 0.571 µM) | 3.5 µg/mL (≈ 8 µM) | 2 µg/mL (≈ 4.57 µM) | 6 µg/mL (≈ 13.7 µM) | 0.25 µg/mL (≈ 0.571 µM) | 5.66 µg/mL (≈ 12.9 µM) | 7 µg/mL (≈ 16 µM) | 4 µg/mL (≈ 9.14 µM) | 1.33 µg/mL (≈ 3.04 µM) | 4 µg/mL (≈ 9.14 µM) | 0.375 µg/mL (≈ 0.857 µM) | 3.33 µg/mL (≈ 7.61 µM) | 4 µg/mL (≈ 9.14 µM) | 0.83 µg/mL (≈ 1.9 µM) | 0.66 µg/mL (≈ 1.51 µM) | 4.66 µg/mL (≈ 10.7 µM) | 0.5 µg/mL (≈ 1.14 µM) | 5.33 µg/mL (≈ 12.2 µM) | 5.6 µg/mL (≈ 12.8 µM) | 5.33 µg/mL (≈ 12.2 µM) | MIC (Aspergillus lentulus [20]): 2 µg/mL (≈ 4.57 µM); MIC (Aspergillus lentulus [21]): 5 µg/mL (≈ 11.4 µM); MIC [22]: 5 µg/mL (≈ 11.4 µM); MIC (Aspergillus lentulus [23]): 3 µg/mL (≈ 6.86 µM); MIC (Aspergillus lentulus [24]): 3.5 µg/mL (≈ 8 µM); MIC (Aspergillus lentulus [25]): 1.5 µg/mL (≈ 3.43 µM); MIC (Aspergillus lentulus [26]): 3 µg/mL (≈ 6.86 µM); MIC [27]: 2 µg/mL (≈ 4.57 µM); MIC [28]: 6 µg/mL (≈ 13.7 µM)
